From ChEMBL document CHEMBL3232782, “1,2,3,4,8,9,10,11-octahydrobenzo[j]phenanthridine-7,12-diones as new leads against Mycobacterium tuberculosis” (J Med Chem, 2014)
In brackets after ≈: the same amount, converted by molar mass. Activity calls are given as the source filed them. No cut-off for these calls is given here.

What was measured:
[1] = Selectivity index, ratio of IC50 for mouse J774A1 cells to MIC for Mycobacterium tuberculosis H37Rv expressing luciferase; type: toxicity, cell-based, J774.A1; conditions: read-out: Selectivity Index
Method in brief: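 SI = IC50/MIC. IC50 came from a neutral red uptake assay on J774 A.1 cells after 24 h exposure in DMEM + 10% FCS, with OD 530 nm. […] Both were from triplicate cultures.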

[2] = test system: Mycobacterium tuberculosis; assay: Antimycobacterial activity against Mycobacterium tuberculosis H37Rv expressing luciferase assessed as growth inhibition after 6 days by luminometry; type: functional; conditions: 144 h
Method in brief: (§1)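 Strains carried pSMT1 luxAB reporter plasmid. DMSO stocks 10 mM, serially diluted in 7H9 + 10% FCS, triplicate wells. Filtered bacterial suspension at 50 000 RLU/mL. Luminescence read after 6 days using 1% n-decanal substrate. […] Growth temperatures: M.tb 37 °C; M. avium and M. bovis 39 °C.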

[3] = Cytotoxicity against mouse J774A1 cells assessed as cell viability after 24 hrs by Trypan blue exclusion assay; type: cell-based; conditions: J774.A1, 24 h
[4] = Selectivity index, ratio of IC50 for mouse J774A1 cells to MIC for Mycobacterium tuberculosis H37Rv expressing luciferase infected in mouse J774A1 cells; type: toxicity, cell-based, J774.A1; conditions: read-out: Selectivity Index
Method in brief: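 SI = neutral red IC50 in J774 A.1 cells (24 h) divided by the intracellular MIC. The intracellular MIC came from luminescent H37Rv in infected J774 A.1 macrophages after 3 days of treatment starting 24 h post infection, with lysate luminescence measured using n-decanal.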

[5] = test system: Mycobacterium tuberculosis; assay: Antimycobacterial activity against Mycobacterium tuberculosis H37Rv expressing luciferase infected in mouse J774A1 cells assessed as inhibition of replication at 0.50 uM measured after 1 to 4 days by luminescence assay; type: functional; conditions: J774.A1
Method in brief: (§2)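 J774 A.1 cells (40 000/well) were infected with H37Rv lux at MOI 0.1 in DMEM with penicillin/fungizone and no gentamicin. Serial compound dilutions were added, with treatment starting 24 h post infection. Extracellular bacteria were removed by washes and 1 h 1% gentamicin. Cells were lysed with 1% Triton X-100 and luminescence read with n-decanal. Reduction in RLU versus untreated; INH 0.1 μM control.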

[6] = test system: Mycobacterium tuberculosis; assay: Antimycobacterial activity against Mycobacterium tuberculosis H37Rv expressing luciferase infected in mouse J774A1 cells assessed as inhibition of replication measured after 1 to 4 days by luminescence assay; type: functional, J774.A1; method in brief: as §2
[7] = Genotoxicity in mouse J774A1 cells assessed as DNA strand breaks at 0.25 to 5 uM after 24 hrs by Comet assay; type: toxicity, cell-based; conditions: j774.a1, 24 h
Method in brief: (§3)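 J774 A.1 cells (100 000/well) were exposed to compound serial dilutions in DMEM + 10% FCS for 24 h at 37 °C, 5% CO2. Alkaline comet assay: cells embedded in low-melt agarose, lysed, electrophoresed 20 min at 300 mA, neutralized and stained with gel red. The % tail DNA of 200 nuclei was scored by fluorescence microscopy. Mann–Whitney U test.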

[8] = Antimycobacterial activity against Mycobacterium avium subsp. avium ATCC 15769 expressing luciferase assessed as growth inhibition after 6 days by luminometry; type: functional; conditions: ATCC 15769, 144 h; method in brief: as §1
[9] = test system: Mycobacterium tuberculosis; assay: Antimycobacterial activity against Mycobacterium tuberculosis H37Rv expressing luciferase assessed as growth inhibition at 100 uM preincubated with liver S9 fraction for 15 mins followed by incubation with parasite and measured after 6 days by luminometry; type: functional, organism-based
Method in brief: (§4)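 Compounds (100 μM) were preincubated with NADPH/G-6-P-conditioned liver S9 at 37 °C, 5% CO2 for 15 or 30 min. They were then serially diluted and tested against luminescent H37Rv in 7H9 + 10% FCS. Luminescence was read after 6 days with n-decanal.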

[10] = test system: Mycobacterium avium subsp. paratuberculosis; assay: Antimycobacterial activity against Mycobacterium avium subsp. paratuberculosis ATCC 19698 expressing luciferase assessed as growth inhibition after 6 days by luminometry; type: functional; conditions: ATCC 19698, 144 h; method in brief: as §1
[11] = test system: Mycobacterium tuberculosis; assay: Antimycobacterial activity against Mycobacterium tuberculosis Beijing 17919 expressing luciferase assessed as growth inhibition after 6 days by luminometry; type: functional; conditions: Beijing 17919, 144 h; method in brief: as §1
[12] = Selectivity ratio of IC90 for Mycobacterium ulcerans 1615 to IC90 for Mycobacterium tuberculosis; type: functional
[13] = test system: Mycobacterium tuberculosis; assay: Antimycobacterial activity against Mycobacterium tuberculosis H37Rv expressing luciferase assessed as growth inhibition preincubated with liver S9 fraction for 30 mins followed by incubation with parasite and measured after 6 days by luminometry; type: functional; method in brief: as §4
[14] = test system: Mycobacterium tuberculosis; assay: Antimycobacterial activity against Mycobacterium tuberculosis H37Rv expressing luciferase infected in mouse J774A1 cells assessed as inhibition of replication at 0.25 uM measured after 1 to 4 days by luminescence assay; type: functional; conditions: J774.A1; method in brief: as §2
[15] = test system: Mycobacterium tuberculosis; assay: Antimycobacterial activity against Mycobacterium tuberculosis H37Rv expressing luciferase infected in mouse J774A1 cells assessed as inhibition of replication at 0.03 to 0.05 uM measured after 1 to 4 days by luminescence assay; type: functional, organism-based; conditions: J774.A1; method in brief: as §2
[16] = Genotoxicity in mouse J774A1 cells assessed as DNA strand breaks at 0.25 to 50 uM after 24 hrs by Comet assay; type: toxicity, cell-based; conditions: j774.a1, 24 h; method in brief: as §3

SMILES	selectivity ratio [1]	MIC99 [2] [µM]	IC50 [3] [µM]	further results
CC(C)(C)OC(=O)N1CCc2ncc3c(c2C1)C(=O)C1=C(C3=O)C2CCC1C2 (stereo not given)	0.57	12.9 (≈ 4.9 µg/mL)	7.33	–
CCOC(=O)C1CCc2ncc3c(c2C1)C(=O)C1=C(C3=O)C2CCC1C2 (stereo not given)	38.6	0.22 (≈ 0.0773 µg/mL)	8.49	selectivity ratio [4]: 10.8; inhibition at 0.5 µM [5]: 86.7%; MIC [6]: 2.38 µM (≈ 0.836 µg/mL); Activity [7]: Non-toxic; MIC [8]: 1.22 µM (≈ 0.429 µg/mL); growth inhibition (GI) [9]: Active; MIC [10]: 0.44 µM (≈ 0.155 µg/mL); MIC [11]: 0.14 µM (≈ 0.0492 µg/mL); Selectivity ratio [12]: 50; MIC [13]: 0.66 µM (≈ 0.232 µg/mL); inhibition at 0.25 µM [14]: 63.9%; growth inhibition (GI) [15]: inactive
CC(C)(C)C1CCc2ncc3c(c2C1)C(=O)C1=C(C3=O)C2CCC1CC2 (stereo not given)	2.68	8.56 (≈ 2.99 µg/mL)	22.9	–
CC(C)(C)C1CCc2ncc3c(c2C1)C(=O)c1ccccc1C3=O (stereo not given)	1.19	9.64 (≈ 3.08 µg/mL)	11.5	–
CCOC(=O)C1CCc2ncc3c(c2C1)C(=O)C1=C(C3=O)C2CCC1CC2 (stereo not given)	191	0.26 (≈ 0.095 µg/mL)	49.8	selectivity ratio [4]: 79.3; inhibition at 0.5 µM [5]: 94.3%; MIC [6]: 2.41 µM (≈ 0.881 µg/mL); MIC [8]: 0.37 µM (≈ 0.135 µg/mL); Activity [16]: Non-toxic; growth inhibition (GI) [9]: Active; MIC [10]: 0.21 µM (≈ 0.0767 µg/mL); MIC [11]: 0.16 µM (≈ 0.0585 µg/mL); Selectivity ratio [12]: 10; MIC [13]: 0.65 µM (≈ 0.238 µg/mL); inhibition at 0.25 µM [14]: 55.8%; growth inhibition (GI) [15]: inactive
Cc1nc2c(c3c1C(=O)c1ccccc1C3=O)CCCC2	0.61	17.8 (≈ 4.93 µg/mL)	10.9	–
CC(C)(C)C1CCc2ncc3c(c2C1)C(=O)C1=C(C3=O)C2CCC1O2 (stereo not given)	7.38	7.21 (≈ 2.43 µg/mL)	53.2	–
CO[C@H]1/C=C/O[C@@]2(C)Oc3c(C)c(O)c4c(O)c(c(/C=N/N5CCN(C)CC5)c(O)c4c3C2=O)NC(=O)/C(C)=C\C=C\[C@H](C)[C@H](O)[C@@H](C)[C@@H](O)[C@@H](C)[C@H](OC(C)=O)[C@@H]1C [RIFAMPIN]	> 526	0.19 (≈ 0.156 µg/mL)	> 100	–
CC(C)(C)C1CCc2ncc3c(c2C1)C(=O)C1=C(C3=O)C2CCC1C2 (stereo not given)	87	0.59 (≈ 0.198 µg/mL)	51.4	selectivity ratio [4]: 20.7; inhibition at 0.5 µM [5]: 52.6%; MIC [6]: 2.48 µM (≈ 0.832 µg/mL); MIC [8]: 0.8 µM (≈ 0.268 µg/mL); Activity [16]: Non-toxic; growth inhibition (GI) [9]: Active; MIC [10]: 0.69 µM (≈ 0.231 µg/mL); MIC [11]: 0.33 µM (≈ 0.111 µg/mL); Selectivity ratio [12]: 6; MIC [13]: 1.05 µM (≈ 0.352 µg/mL); inhibition at 0.25 µM [14]: 43.8%; growth inhibition (GI) [15]: inactive
CC1CCCc2c1ncc1c2C(=O)c2ccccc2C1=O (stereo not given)	1.03	14.4 (≈ 4 µg/mL)	14.9	–
Cc1ccc2c3c(cnc2c1)C(=O)c1ccccc1C3=O	15	–	3.21	MIC [2]: 0.64 µM (≈ 0.175 µg/mL)
Cc1nc2c(c3c1C(=O)c1ccccc1C3=O)CCC(C)C2 (stereo not given)	2.61	9.85 (≈ 2.87 µg/mL)	25.7	–
NNC(=O)c1ccncc1 [ISONIAZID]	> 769	0.13 (≈ 0.0178 µg/mL)	> 100	MIC [8]: 0.76 µM (≈ 0.104 µg/mL); MIC [10]: 0.99 µM (≈ 0.136 µg/mL); MIC [11]: 0.09 µM (≈ 0.0123 µg/mL)
O=C1c2ccccc2C(=O)c2c1cnc1c2CCCC1	0.74	9.88 (≈ 2.6 µg/mL)	7.34	–
CC1CCc2c(ncc3c2C(=O)c2ccccc2C3=O)C1 (stereo not given)	1.53	5.3 (≈ 1.47 µg/mL)	8.13	–
Cc1nc2c(c3c1C(=O)c1ccccc1C3=O)CCCC2C (stereo not given)	1.74	17.7 (≈ 5.15 µg/mL)	30.8	–
CC1CCc2ncc3c(c2C1)C(=O)c1ccccc1C3=O (stereo not given)	0.14	9.61 (≈ 2.67 µg/mL)	1.31	–
